GPR7 antagonist: human neuropeptides B/W receptor 1 antagonism; GPR7-expressing cells, fluorescence antagonist assay; inhibition, % at 4.4 µM; 290,000 tested, 1.1% active; AID 1861; in the data active = inhibition above about 16%, passing the limit was not always enough;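 also: cells stimulated with the agonist NPW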
core dimer inh: HCV core protein dimerization inhibition. TR-FRET GST/Flag-core106 dimerization, 1536-well. inhibition, % at 5 µM. 300,000 tested, 0.33% active. AID 1899;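 active = inhibition above the mean of all tested compounds plus 3 SD, set per screening campaign, cut at about 45% in these data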
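Assay system: GST-tagged and Flag-tagged HCV core protein residues 1-106 / Times: compound-protein-antibody incubation 4 h at 22.5 °C / Signal: time-resolved FRET, ex 340 nm, em 617 and 671 nm / Evaluation: % inhibition based on acceptor/donor emission ratio / Benchmarks: wells lacking GST-core106 and wells with excess unlabelled core106 / Repeats: singlicate, one well per compound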
ZTA DNA inh: counter-screen for EBNA-1 inhibitors: inhibitors of Epstein-Barr virus ZTA; P03206; ZTA-DNA binding, fluorescence polarization; inhibition, % at 11 µM; 320,000 tested, 0.15% active; AID 2234; in the data active = inhibition above about 33%
Target sequence (P03206 whole entry, looked up): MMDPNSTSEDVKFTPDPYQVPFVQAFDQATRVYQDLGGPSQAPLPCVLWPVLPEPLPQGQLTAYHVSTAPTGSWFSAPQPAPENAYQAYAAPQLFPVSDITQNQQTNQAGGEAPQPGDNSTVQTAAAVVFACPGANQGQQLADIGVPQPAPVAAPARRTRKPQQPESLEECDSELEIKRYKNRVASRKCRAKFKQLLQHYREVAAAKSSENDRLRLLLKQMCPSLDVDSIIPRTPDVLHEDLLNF
HCV NS3 hel inh: blocks Hepatitis C virus NS3 helicase unwinding | 290,000 tested, 0.56% active | inhibition, % at 10.9 µM | NS3 helicase DNA unwinding, Cy5 molecular beacon fluorescence;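 active = inhibition above the mean of all tested compounds plus 3 SD, set per campaign, cut at about 35% in these data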
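assay system = NS3 helicase fragment of HCV | buffer or medium = MOPS pH 6.5, MgCl2, DTT, Tween20, BSA | timing = 60 min unwinding reaction at 25 °C after ATP addition | signal = Cy5 beacon fluorescence read at start and 1 h | read-out basis = % inhibition of unwinding | control set = low DMSO, high thioflavine S at 110 µM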
EBNA-1 inhibitor: blocks EBNA-1 binding to DNA | EBNA-1 DNA binding, fluorescence polarization | inhibition, % at 14.8 µM | AID 1950 | 300,000 tested, 0.34% active; in the data active = inhibition above about 28%
EBV gp42 inh: blocks Epstein-Barr virus glycoprotein 42 binding | Q1HVG2 | inhibition, % (tested at 21.74 µM) | Fluorescence polarization binding assay, mP read-out | 220,000 tested, 0.42% active; in the data active = inhibition above about 50%
Target sequence (Q1HVG2 whole entry, looked up): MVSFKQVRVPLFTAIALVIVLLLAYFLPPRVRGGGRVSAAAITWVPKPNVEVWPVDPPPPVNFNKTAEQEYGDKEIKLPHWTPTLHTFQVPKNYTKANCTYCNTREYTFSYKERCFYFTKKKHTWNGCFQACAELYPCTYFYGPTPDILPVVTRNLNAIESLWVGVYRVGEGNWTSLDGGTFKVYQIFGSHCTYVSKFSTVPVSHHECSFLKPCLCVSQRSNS
NS3 helicase cf: HCV NS3 helicase inhibition, confirmation assay; shares compounds with HCV NS3 hel inh; AID 1943; NS3 helicase DNA unwinding, Cy5 molecular beacon fluorescence; 1,600 tested, 31% active; inhibition, % at 10.9 µM;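 active = inhibition above the mean of all tested compounds plus 3 SD, cutoff set per campaign, cut at about 36% in these data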
DNA FID counter: displaces DNA intercalator in HCV helicase counter-screen | shares compounds with HCV NS3 hel inh | DNA fluorescent intercalator displacement, fluorescence | inhibition, % at 7.9 µM | 1,600 tested, 4% active; in the data active = inhibition above about 37%;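 also: higher means more displacement of ethidium bromide from the DNA hairpin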
DNA FID DR: DNA intercalator displacement in dose response. 120 tested, under 10 active. fluorescent intercalator displacement from DNA, fluorescence. IC50, µM. shares compounds with HCV NS3 hel inh. AID 2172; call rule not given here
A number is an active result; . = inactive; / = no result shown; ! = not confirmed by another sample. Rows were chosen to be rich in hits. Some 2.3% of all compounds tested hit in one or more screens of this group.

SMILES	GPR7 antagonist	core dimer inh	ZTA DNA inh	HCV NS3 hel inh	EBNA-1 inhibitor	EBV gp42 inh	NS3 helicase cf	DNA FID counter	others
COc1c(N2CCN(C(=S)NCc3ccccc3)C(C)C2)c(F)cc2c(=O)c(C(=O)O)cn(C3CC3)c12 (centres undefined)	.	.	.	39.9	.	.	42.1	.	DNA FID DR=.
C=CCn1c(SCCCC)nc(O)cc1=O	.	.	.	39.9!	.	.	.	.
COc1cccc(CN2C(=O)C3CCCN3c3ccc(S(=O)(=O)N4CCOCC4)cc32)c1 (centres undefined)	.	.	.	.	.	.	/	/
O=C1/C(=C\c2ccco2)SC(=S)N1C1CCS(=O)(=O)C1 (centres undefined)	.	.	.	38.2	.	.	.	.
CN(C)C(=O)CSc1ccccc1C(=O)OCC(=O)NC1CC1	/	/	.	/	/	/	/	/
CC(Sc1nc(N)cc(=O)[nH]1)C(=O)NCC(=O)Nc1ccc(F)c(F)c1F (centres undefined)	/	/	.	/	/	/	/	/
COc1ccc(C2=NN(C(=O)CCCC(=O)O)C(c3cn(-c4ccccc4)nc3-c3ccccc3)C2)cc1 (centres undefined)	.	.	.	46.2	.	.	43.1	.
Oc1ccc(/C=N\Nc2cc(N3CCOCC3)nc(N3CCOCC3)n2)c(O)c1	.	.	.	.	.	.	/	/
O=C1CC(Nc2ccc(N3CCOCC3)cc2)C(=O)N1C1CCCCC1 (centres undefined)	.	.	.	38.2	.	.	.	.
COc1ccc(CCNC(N)=S)cc1OC	.	.	.	.	.	.	/	/
Cn1c(O)c(/C=N/NC(=O)c2cc3ccccc3cc2O)c2ccccc21	.	.	.	.	.	/	/	/
Cc1c(Cl)cccc1NS(=O)(=O)c1ccc2c(c1)C1C=CCC1C(c1ccc(C(=O)O)cc1)N2 (centres undefined)	.	.	.	39	.	79	55	43
O=C(NC(=S)NC1CCSC1=O)c1ccc([N+](=O)[O-])cc1 (centres undefined)	.	.	.	42.9	.	/	.	.
CCCCOc1ccccc1C(=O)NNC(=S)NC(=O)c1ccccc1[N+](=O)[O-]	.	.	.	40.4	.	/	51.2	.	DNA FID DR=.
CCOC(=O)C(=O)NN=C(c1ccccc1)c1ccccc1	.	.	.	.	.	.	/	/
Cn1c(SCC(=O)NCc2ccco2)nnc1-c1ccccc1	.	.	.	.	.	.	/	/
COc1cc(O)c(C(CC(=O)N2CCCC(C)C2)c2cc(OC)c(OC)c(OC)c2)c(OC)c1 (centres undefined)	/	.	.	/	.	.	/	/
O=C(COC(=O)C1CCN(S(=O)(=O)c2cccs2)CC1)c1ccc2c(c1)OCCO2	.	.	.	.	.	.	/	/
O=C(O)/C(=C\c1cccc([N+](=O)[O-])c1)c1ccc(S(=O)(=O)N2CCCCC2)s1	.	.	.	44.1	.	.	54.0	.
CC(C)c1nnc(NC(=O)Cc2cccs2)s1	.	.	.	.	.	.	/	/
O=C(O)C(Cc1ccccc1)Nc1ccc([N+](=O)[O-])cc1[N+](=O)[O-] (centres undefined)	.	.	.	38	.	/	.	.
COc1cc(NC(=O)C(=O)NNC(=O)C2CCCCC2)c(OC)cc1Cl	.	.	.	36	.	.	.	.
CCOC(=O)C1=C(N)n2c(s/c(=C/c3ccco3)c2=O)=C(C(=O)OC)C1c1ccco1 (centres undefined)	.	.	.	41.0	.	.	.	.
COc1ccc2c(c1)cc(C(=O)N/N=C/c1c(O)c(C(=O)O)cc3ccccc13)n2C	.	.	.	79.5	.	/	104.2	.
CCOc1ccc2[nH]c(=O)c(CN(Cc3nnnn3Cc3ccco3)C3CCCCC3)cc2c1	.	.	.	65	.	.	.	.
CC1CCN(S(=O)(=O)c2ccc(NC(=O)[C@@H]3CCCN3C(=O)c3cccs3)cc2)CC1	/	/	.	/	/	/	/	/

Screening results as filed in PubChem BioAssay.
